Published values from different studies.
PIK3CA E542K: Phosphatidylinositol 4,5-bisphosphate 3-kinase catalytic subunit alpha isoform (PIK3CA, Homo sapiens, UniProt P42336, E542K)
PIK3CA M1043I: Phosphatidylinositol 4,5-bisphosphate 3-kinase catalytic subunit alpha isoform (PIK3CA, Homo sapiens, UniProt P42336, M1043I)
PIK3CA C420R: Phosphatidylinositol 4,5-bisphosphate 3-kinase catalytic subunit alpha isoform (PIK3CA, Homo sapiens, UniProt P42336, C420R)
PIK3CA E545K: Phosphatidylinositol 4,5-bisphosphate 3-kinase catalytic subunit alpha isoform (PIK3CA, Homo sapiens, UniProt P42336, E545K)
PIK3CA E545A: Phosphatidylinositol 4,5-bisphosphate 3-kinase catalytic subunit alpha isoform (PIK3CA, Homo sapiens, UniProt P42336, E545A)
PIK3CA H1047L: Phosphatidylinositol 4,5-bisphosphate 3-kinase catalytic subunit alpha isoform (PIK3CA, Homo sapiens, UniProt P42336, H1047L)
PIK3CA I800L: Phosphatidylinositol 4,5-bisphosphate 3-kinase catalytic subunit alpha isoform (PIK3CA, Homo sapiens, UniProt P42336, I800L)
PIK3CA: Phosphatidylinositol 4,5-bisphosphate 3-kinase catalytic subunit alpha isoform (PIK3CA, Homo sapiens, UniProt P42336)

target | test | conditions | remaining binding | Compound
PIK3CA E542K | cell-free assay, competition with immobilised ligand | 1 µM | 82% | COc1cc(-c2cn(C3CCc4ccccc4N(CC(F)(F)F)C3=O)nn2)ccc1-n1ccc(C)n1 (stereo not drawn)
PIK3CA M1043I | binding, competition with immobilised ligand | 1 µM | 62% | Nc1ncc2c(n1)-c1c([nH]c3ccc(C#CC4CC4)cc13)CCCC2
PIK3CA C420R | binding, competition with immobilised ligand | 1 µM | 95% | COc1cnc(Nc2cccc(S(N)(=O)=O)c2)nc1N1CCN(c2ccccc2)CC1
PIK3CA M1043I | binding, competition with immobilised ligand | 0.1 µM | 89% | C[C@@H](c1ccc(-n2cnc3c(N)ncnc32)cc1)N1CCc2nn(C)c(Cc3ccccc3)c2C1=O
PIK3CA E545K | cell-free assay, competition with immobilised ligand | 1 µM | 82% | Cn1nc(C(F)(F)F)cc1-c1cnc(N2CCc3cc(S(=O)(=O)Nc4c(F)cc(Cl)cc4F)cc(N4CCCC4=O)c32)nc1
PIK3CA E545A | binding, competition with immobilised ligand | 1 µM | 100% | O=C(NCCCN1CCOCC1)c1ccc(Nc2ncc(Cl)c(-c3ccc(Cl)s3)n2)cc1
PIK3CA C420R | cell-free assay, competition with immobilised ligand | 0.1 µM | 72% | C[C@@H]1CN(c2cc(-c3n[nH]c4ccc(OC5(C)CC5)cc34)ncn2)C[C@H](C)O1
PIK3CA H1047L | binding, competition with immobilised ligand | 1 µM | 74% | O=C(NCC1CCOCC1)c1n[nH]cc1NC(=O)c1c(F)cccc1F
PIK3CA E545K | binding | 10 µM | 36% | CN1CCN(c2ccc(Nc3nccc(-c4cccc([N+](=O)[O-])c4)n3)cc2C(F)(F)F)CC1
PIK3CA E545A | cell-free assay, competition with immobilised ligand | 1 µM | 86% | O=C(NS(=O)(=O)c1ccc(NCC2CCOCC2)c([N+](=O)[O-])c1)c1ccc(N2CCN(Cc3ccc(C(F)(F)F)cc3-c3ccc(Cl)cc3)CC2)cc1Oc1cnc2[nH]ccc2c1
Phosphatidylinositol 4,5-bisphosphate 3-kinase catalytic subunit alpha isoform (PIK3CA, Homo sapiens, UniProt P42336, Q546K) | binding, competition with immobilised ligand | 10 µM | 100% | c1cncc(-c2cccc(Nc3nccc(NC4CCCCC4)n3)c2)c1
PIK3CA I800L | binding | 1 µM | 88% | CC1CCCN1c1nccc(-c2cnn3ncccc23)n1 (stereo not drawn)
PIK3CA E545A | binding, competition with immobilised ligand | 1 µM | 99% | O=C(c1ccc(Nc2ncc(Cl)c(-c3cc4ccccc4s3)n2)cc1)N1CCC(N2CCCC2)CC1
PIK3CA I800L | binding | 1 µM | 100% | Cc1cnn2ncc(-c3ccnc(N(C)C)n3)c2c1
PIK3CA | cell-free assay, competition with immobilised ligand | 0.1 µM | 100% | CN1CC[C@H](c2c(O)cc(O)c3c(=O)cc(-c4ccccc4Cl)oc23)[C@H](O)C1
PIK3CA | binding, competition with immobilised ligand | 1 µM | 100% | CNC(=O)[C@@H]1CC[C@@H](n2c(-c3ccc4cnccc4c3)nc3ccc(C(=O)NCc4cccc(C(N)=O)c4)cc32)C1
PIK3CA E545A | binding | 1 µM | 93% | COc1ccnn2ncc(-c3ccnc(N(C)C)n3)c12
PIK3CA E542K | cell-free assay, competition with immobilised ligand | 1 µM | 79% | CN(C)C(=O)Cn1cc(-c2nc([C@@](C)(c3ccc(-c4cnc(N)nc4)cc3)C3CC3)no2)cn1
PIK3CA E542K | binding | 1 µM | 83% | N[C@H]1CCN(c2nccc(-c3cnn4ncccc34)n2)C1
PIK3CA I800L | binding, competition with immobilised ligand | 1 µM | 92% | O=C(c1ccc(Nc2ncc(Cl)c(-c3ccc(Cl)s3)n2)cc1)N1CCC(N2CCCC2)CC1
PIK3CA H1047L | cell-free assay, competition with immobilised ligand | 1 µM | 69% | CC(=O)C1=C(C)N(c2cccc(C(F)(F)F)c2)C(=O)N[C@@H]1c1ccc(C#N)nc1
PIK3CA M1043I | binding | 1 µM | 100% | CN(c1nccc(-c2cnn3ncccc23)n1)C1CC1
PIK3CA M1043I | cell-free assay, competition with immobilised ligand | 1 µM | 96% | CN(C)CC#Cc1ccc(OCCCc2sc(N3CCc4cccc(C(=O)Nc5nc6ccccc6s5)c4C3)nc2C(=O)O)c(F)c1
PIK3CA E542K | binding | 1 µM | 68% | CN(CCCC(F)(F)F)c1nccc(-c2cnn3ncccc23)n1
